Experimental data as given in ChEMBL document CHEMBL1671715, “Depolarization, bacterial membrane composition, and the antimicrobial action of ceragenins” (2010).
Values after ≈ are worked out from the molar mass of the structure shown. Active and inactive are the calls of the source. The calls are words filed in the database; no cut-off is given here.

Assays:
[1] = system: Escherichia coli; assay: Bactericidal activity against Escherichia coli ATCC 25922 with lipid composition of […], 15% phosphatidylglycerol and 5% cardiolipin by broth microdilution method; assay type: functional
How it was run: (§1)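 MBC by broth microdilution in the Gram-negative depolarization buffer (20 mM glucose, 5 mM HEPES, pH 7.3). Cells were incubated 24 h with incrementally varied ceragenin concentrations and plated on tryptic soy agar. MBC is the lowest concentration completely eradicating bacteria (detection limit 10 CFU/ml).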

[2] = system: Klebsiella pneumoniae; assay: Bactericidal activity against Klebsiella pneumoniae ATCC 13883 with lipid composition of 82% phosphatidylethanolamine, 5% phosphatidylglycerol and 6% cardiolipin by broth microdilution method; assay type: functional; how it was run: as §1
[3] = system: Pseudomonas aeruginosa; assay: Bactericidal activity against Pseudomonas aeruginosa ATCC 27852 with lipid composition of 60% phosphatidylethanolamine, 21% phosphatidylglycerol and 11% cardiolipin by broth microdilution method; assay type: functional; how it was run: as §1
[4] = system: Klebsiella pneumoniae; assay: Induction of outer membrane permeabilization of Klebsiella pneumoniae ATCC 13883 at MBC by DiS-C2 dye based fluorimetric assay; assay type: functional, organism-based
How it was run: (§2)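 Overnight TSB cultures (37°C), washed three times in TSB, then suspended in 20 mM glucose/5 mM HEPES, pH 7.3, at A600 0.085 with 1 μM DiS-C2(5). Equilibrated about 60 min at 37°C to a stable baseline. EDTA or ceragenin added; fluorescence (ex 600/em 660 nm) read every 30 s with stirring at 37°C. A fluorescence drop indicates outer-membrane permeabilization and dye uptake.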

[5] = system: Escherichia coli; assay: Induction of outer membrane permeabilization of Escherichia coli ATCC 25922 at MBC by DiS-C2 dye based fluorimetric assay; assay type: functional, organism-based; how it was run: as §2
[6] = system: Escherichia coli; assay: Induction of outer membrane permeabilization of Escherichia coli ML-35p by nitrocefin permeation based spectrophotometric assay; assay type: functional, organism-based
How it was run: (§3)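 E. coli ML-35p grown overnight in TSB at 37°C, washed three times in 10 mM phosphate/0.1 M NaCl, pH 7.4. Diluted to 10^6 CFU/ml in the same buffer with 300 μg/ml TSB. Ceragenin or melittin 0–100 μg/ml, in duplicate. Outer membrane: 30 μM nitrocefin, A486. Inner membrane: 2.5 mM ONPG, A420. Read every 2 min for 60 min at 37°C with shaking.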

[7] = system: Paenibacillus polymyxa; assay: Bactericidal activity against Bacillus polymyxa ATCC 21830 with lipid composition of 60% phosphatidylethanolamine, 3% phosphatidylglycerol and 8% cardiolipin by broth microdilution method; assay type: functional
How it was run: (§4)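 Cells were incubated 24 h with incrementally varied ceragenin concentrations, then plated on tryptic soy agar. MBC is the lowest concentration completely eradicating bacteria (detection limit 10 CFU/ml).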

[8] = system: Bacillus cereus; assay: Bactericidal activity against Bacillus cereus ATCC 11778 with lipid composition of 43% phosphatidylethanolamine, 40% phosphatidylglycerol and 17% cardiolipin by broth microdilution method; assay type: functional; how it was run: as §4
[9] = system: Enterococcus faecalis; assay: Bactericidal activity against Enterococcus faecalis ATCC 29212 with lipid composition of 0% phosphatidylethanolamine, 27% phosphatidylglycerol and 19% cardiolipin by broth microdilution method; assay type: functional; how it was run: as §4
[10] = system: Staphylococcus epidermidis; assay: Bactericidal activity against Staphylococcus epidermidis ATCC 35984 with lipid composition of 0% phosphatidylethanolamine, 90% phosphatidylglycerol and 1% cardiolipin by broth microdilution method; assay type: functional; how it was run: as §4
[11] = system: Staphylococcus aureus; assay: Bactericidal activity against Staphylococcus aureus ATCC 25923 with lipid composition of 0% phosphatidylethanolamine, 67% phosphatidylglycerol and 19% cardiolipin by broth microdilution method; assay type: functional; details: in the assay text read “57% phosphatidylglycerol” for “67% phosphatidylglycerol”; how it was run: as §4
[12] = system: Staphylococcus aureus; assay: Bactericidal activity against methicillin-resistant Staphylococcus aureus ATCC BAA-41 with lipid composition of 0% phosphatidylethanolamine, 57% phosphatidylglycerol and 19% cardiolipin by broth microdilution method; assay type: functional
How it was run: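 Cells were incubated 24 h with stepwise-varied ceragenin concentrations, then each sample was plated on tryptic soy agar. MBC was taken as the lowest concentration giving complete kill (detection limit 10 CFU/ml).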

[13] = system: Paenibacillus polymyxa; assay: Induction of cytoplasmic membrane depolarization in Bacillus polymyxa ATCC 21830 with lipid composition of 60% phosphatidylethanolamine, 3% phosphatidylglycerol and 8% cardiolipin at MBC by DiS-C2 dye based fluorimetric assay; assay type: functional
How it was run: (§5)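 Overnight TSB cultures (37°C) were washed three times in 250 mM sucrose, 5 mM MgSO4, 10 mM K phosphate, pH 7.0, and diluted to A600 0.085 with 1 μM DiS-C2(5). Dye loaded 7 min at room temperature, then 7 min at 37°C. Ceragenin added with stirring at 37°C; fluorescence (ex 600/em 660 nm) read every 30 s. Depolarization at 330 s is expressed as % of the maximal fluorescence increase at 4× MBC.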

[14] = system: Bacillus cereus; assay: Induction of cytoplasmic membrane depolarization in Bacillus cereus ATCC 11778 with lipid composition of 43% phosphatidylethanolamine, 40% phosphatidylglycerol and 17% cardiolipin at MBC by DiS-C2 dye based fluorimetric assay; assay type: functional; how it was run: as §5
[15] = system: Enterococcus faecalis; assay: Induction of cytoplasmic membrane depolarization in Enterococcus faecalis ATCC 29212 with lipid composition of 0% phosphatidylethanolamine, 27% phosphatidylglycerol and 19% cardiolipin at MBC by DiS-C2 dye based fluorimetric assay; assay type: functional; how it was run: as §5
[16] = system: Staphylococcus epidermidis; assay: Induction of cytoplasmic membrane depolarization in Staphylococcus epidermidis ATCC 35984 with lipid composition of 0% phosphatidylethanolamine, 90% phosphatidylglycerol and 1% cardiolipin at MBC by DiS-C2 dye based fluorimetric assay; assay type: functional; how it was run: as §5
[17] = system: Staphylococcus aureus; assay: Induction of cytoplasmic membrane depolarization in Staphylococcus aureus ATCC 25923 with lipid composition of 0% phosphatidylethanolamine, 57% phosphatidylglycerol and 19% cardiolipin at MBC by DiS-C2 dye based fluorimetric assay; assay type: functional; how it was run: as §5
[18] = system: Staphylococcus aureus; assay: Induction of cytoplasmic membrane depolarization in Staphylococcus aureus ATCC BAA-41 with lipid composition of 0% phosphatidylethanolamine, 57% phosphatidylglycerol and 19% cardiolipin at MBC by DiS-C2 dye based fluorimetric assay; assay type: functional; how it was run: as §5
[19] = system: Escherichia coli; assay: Induction of inner membrane permeabilization of Escherichia coli ML-35p at 100 ug/ml by ONPG hydrolysis based spectrophotometric assay
[20] = system: Escherichia coli; assay: Induction of inner membrane permeabilization of Escherichia coli ML-35p by ONPG hydrolysis based spectrophotometric assay; assay type: functional, organism-based; how it was run: as §3

Row | SMILES | MBC [1] [µg/mL] | MBC [2] [µg/mL] | MBC [3] [µg/mL] | Activity [4] | Activity [5] | Activity [6] | MBC [7] [µg/mL] | MBC [8] [µg/mL] | MBC [9] [µg/mL] | MBC [10] [µg/mL] | MBC [11] [µg/mL] | MBC [12] [µg/mL] | Activity [13] [%] | Activity [14] [%] | Activity [15] [%] | Activity [16] [%] | Activity [17] [%] | Activity [18] [%] | Activity [19] | Activity [20]
1 | C[C@H](CCCO)[C@H]1CC[C@H]2[C@@H]3[C@H](OCCCN)C[C@@H]4C[C@H](OCCCN)CC[C@]4(C)[C@H]3C[C@H](OCCCN)[C@]12C | 10 (≈ 17.7 µM) | 12.5 (≈ 22.1 µM) | 12 (≈ 21.2 µM) | Active | Active | Dose-dependent effect | 15 (≈ 26.5 µM) | 7 (≈ 12.4 µM) | 50 (≈ 88.4 µM) | 12 (≈ 21.2 µM) | 35 (≈ 61.9 µM) | 19 (≈ 33.6 µM) | 96.6 | 84.7 | 80.6 | 60.1 | 82.8 | 39 | inactive | –
2 | CCCCCCCCNCCC[C@@H](C)[C@H]1CC[C@H]2[C@@H]3[C@H](OCCCN)C[C@@H]4C[C@H](OCCCN)CC[C@]4(C)[C@H]3C[C@H](OCCCN)[C@]12C | 1.5 (≈ 2.22 µM) | 2.5 (≈ 3.69 µM) | 3.5 (≈ 5.17 µM) | – | – | Dose-dependent effect | 2.5 (≈ 3.69 µM) | 1 (≈ 1.48 µM) | 5.5 (≈ 8.12 µM) | 1 (≈ 1.48 µM) | 2.5 (≈ 3.69 µM) | 2 (≈ 2.95 µM) | 88.4 | 86.7 | 74 | 25 | 41.5 | 45.8 | – | Active
3 | CC[C@H](C)[C@H](NC(=O)CN)C(=O)NCC(=O)N[C@@H](C)C(=O)N[C@H](C(=O)N[C@@H](CC(C)C)C(=O)N[C@@H](CCCCN)C(=O)N[C@H](C(=O)N[C@@H](CC(C)C)C(=O)N[C@H](C(=O)N[C@H](C(=O)NCC(=O)N[C@@H](CC(C)C)C(=O)N1CCC[C@H]1C(=O)N[C@@H](C)C(=O)N[C@@H](CC(C)C)C(=O)N[C@H](C(=O)N[C@@H](CO)C(=O)N[C@@H](Cc1c[nH]c2ccccc12)C(=O)N[C@H](C(=O)N[C@@H](CCCCN)C(=O)N[C@@H](CCCNC(=N)N)C(=O)N[C@@H](CCCCN)C(=O)N[C@@H](CCCNC(=N)N)C(=O)N[C@@H](CCC(N)=O)C(=O)N[C@@H](CCC(N)=O)C(N)=O)[C@@H](C)CC)[C@@H](C)CC)[C@@H](C)O)[C@@H](C)O)C(C)C)C(C)C | – | – | – | – | – | Active | – | – | – | – | – | – | – | – | – | – | – | – | – | –
4 | C[C@H](CCCNCCCNCCCN)[C@H]1CC[C@H]2[C@@H]3[C@H](OCCCN)C[C@@H]4C[C@H](OCCCN)CC[C@]4(C)[C@H]3C[C@H](OCCCN)[C@]12C | – | – | – | – | – | Dose-dependent effect | 2.5 (≈ 3.68 µM) | 7 (≈ 10.3 µM) | 280 (≈ 412 µM) | 2.5 (≈ 3.68 µM) | 49 (≈ 72.2 µM) | 28 (≈ 41.2 µM) | 39.6 | 79.7 | 77.2 | 26.3 | 39.8 | 15.3 | inactive | –
